Consider 33 compounds from ChEMBL document CHEMBL1148785, “Second generation tetrahydroquinoline-based protein farnesyltransferase inhibitors as antimalarials” (J Med Chem, 2007).

The structures appear in SMILES notation.

Assay [1] relates to Plasmodium falciparum. In words: Antimalarial activity against Plasmodium falciparum 3D7. The format is functional. As to conditions: Plasmodium falciparum, 3D7; read-out: ED50 (the source's name). Put shortly:
(§1)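 Asynchronous culture in type A+ erythrocytes at 0.5% parasitemia and 0.5% hematocrit, grown in RPMI-1640 with 20% heat-inactivated human A+ plasma. Compound was serially diluted from a top final 5 µM, with DMSO vehicle as 100% growth. Plates ran 48 h at 37 °C under 5% CO2/5% O2/90% N2, then [3H]-hypoxanthine (0.3 µCi) for 24 h. Filter-harvested counts were corrected for the uninfected-RBC background. ED50 by linear regression; duplicates averaged.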

The test system of assay [2] is Plasmodium falciparum. In words: Antimalarial activity against Plasmodium falciparum K1. As to conditions: Plasmodium falciparum, K1; read-out: ED50 (the source's name). It is filed as functional. Put shortly: as §1
The test system of assay [3] is Plasmodium falciparum. Description: Inhibition of Plasmodium falciparum protein farnesyltransferase at 50 nM by scintillation proximity assay. Background: Scintillation proximity formats need no separation of bound from free tracer.
The test system of assay [4] is Plasmodium falciparum. Description: Inhibition of Plasmodium falciparum protein farnesyltransferase at 0.5 nM by scintillation proximity assay.
The test system of assay [5] is Plasmodium falciparum. In words: Inhibition of Plasmodium falciparum protein farnesyltransferase at 5 nM by scintillation proximity assay.

For orientation: inhibition means the percentage by which the read-out fell short of the control. Read a low inhibition as a weak effect. Regarding `Cc1c(S(=O)(=O)N(CC2CCN(C(=O)OC(C)(C)C)CC2)C2Cc3cc(C#N)ccc3N(Cc3cncn3C)C2)ncn1C` (configuration not stated), the EC50 was 140 nM with Plasmodium falciparum [1] and 75 nM in the assay on Plasmodium falciparum [2]. Further, the inhibition in the assay on Plasmodium falciparum [3] came out at 98%; in the assay with Plasmodium falciparum [4], 18%; in the assay with Plasmodium falciparum [5] it was 87%.
On to `CN(C)S(=O)(=O)N(Cc1ccccc1F)C1Cc2cc(C#N)ccc2N(Cc2cncn2C)C1` (configuration not stated), for which the EC50 stood at 360 nM in the assay on Plasmodium falciparum [1] and 3600 nM in the assay on Plasmodium falciparum [2]. In addition, the inhibition in the assay on Plasmodium falciparum [3] is 62%; in the assay with Plasmodium falciparum [4], 8%; with Plasmodium falciparum [5] it was 10%.
For `Cn1cncc1CN1CC(N(CCCN)S(=O)(=O)c2ccccn2)Cc2cc(C#N)ccc21` (configuration not stated), in that order: over 5000 nM, over 5000 nM, 32%, 0% and 7%.
As for `Cn1cnc(S(=O)(=O)N(CCN2CCCCC2)C2Cc3cc(C#N)ccc3N(Cc3cncn3C)C2)c1` (configuration not stated), the EC50 with Plasmodium falciparum [1] was 200 nM; in the assay on Plasmodium falciparum [2], 300 nM. In addition, the values for the inhibition with Plasmodium falciparum [3], with Plasmodium falciparum [4] and in the assay with Plasmodium falciparum [5] were 93%, 9% and 62%, respectively.
For the compound `Cn1cnc(S(=O)(=O)N(Cc2cc3nsnc3cc2Cl)C2Cc3cc(C#N)ccc3N(Cc3cncn3C)C2)c1` (configuration not stated), the EC50 with Plasmodium falciparum [1] was found to be 3000 nM; in the assay on Plasmodium falciparum [2], 3750 nM. For the same compound, the inhibition was 90% in the assay on Plasmodium falciparum [3], 0% in the assay with Plasmodium falciparum [4] and 58% with Plasmodium falciparum [5].
As to `Cn1cncc1CN1CC(N(Cc2cccc3cccnc23)S(=O)(=O)c2ccccn2)Cc2cc(C#N)ccc21` (configuration not stated), the EC50 worked out at 1740 nM in the assay with Plasmodium falciparum [1] and 1320 nM in the assay on Plasmodium falciparum [2]. In addition, the inhibition is 88% in the assay with Plasmodium falciparum [3], 17% with Plasmodium falciparum [4] and 46% in the assay on Plasmodium falciparum [5].
For `Cn1cnc(S(=O)(=O)N2CCC(CN(C3Cc4cc(C#N)ccc4N(Cc4cncn4C)C3)S(=O)(=O)c3ccccn3)CC2)c1` (configuration not stated), the figures for the EC50 in the assay on Plasmodium falciparum [1] and in the assay with Plasmodium falciparum [2] were 700 nM and 650 nM, respectively. The figures for the inhibition with Plasmodium falciparum [3], with Plasmodium falciparum [4] and in the assay with Plasmodium falciparum [5] were 92%, 60% and 20%, respectively.
With `CN(C)CCCN(C1Cc2cc(C#N)ccc2N(Cc2cncn2C)C1)S(=O)(=O)c1cn(C)cn1` (configuration not stated), the values for the EC50 with Plasmodium falciparum [1] and in the assay with Plasmodium falciparum [2] were 2600 nM and over 5000 nM, respectively. Also, the inhibition in the assay with Plasmodium falciparum [3] is 34%; in the assay with Plasmodium falciparum [4], 0%; in the assay on Plasmodium falciparum [5] it was 9%.
Consider `Cn1cnc(S(=O)(=O)N(CC(=O)NC(C)(C)C)C2Cc3cc(C(=O)O)ccc3N(Cc3cncn3C)C2)c1` (configuration not stated), for which the EC50 with Plasmodium falciparum [1] was 3500 nM; in the assay on Plasmodium falciparum [2] it was 1420 nM. Moreover, the inhibition worked out at 80% with Plasmodium falciparum [3], 0% in the assay on Plasmodium falciparum [4] and 29% in the assay on Plasmodium falciparum [5].
For `COC(=O)c1cccc(CN(C2Cc3cc(C#N)ccc3N(Cc3cncn3C)C2)S(=O)(=O)c2ccccn2)n1` (configuration not stated), in that order: 600 nM, 900 nM, 96%, 66% and 94%.
With `CCOC(=O)N1CCC(CN(C2Cc3cc(C#N)ccc3N(Cc3cncn3C)C2)S(=O)(=O)c2cn(C)cn2)CC1` (configuration not stated), the EC50 with Plasmodium falciparum [1] is 14 nM; with Plasmodium falciparum [2], 7 nM. Moreover, the figures for the inhibition in the assay on Plasmodium falciparum [3], in the assay on Plasmodium falciparum [4] and in the assay with Plasmodium falciparum [5] were 98%, 49% and 96%, respectively.
Take `CCN(CCCCN(C1Cc2cc(C#N)ccc2N(Cc2cncn2C)C1)S(=O)(=O)c1ccccn1)C(=O)OC` (configuration not stated): the EC50 turned out to be 250 nM with Plasmodium falciparum [1] and 600 nM in the assay with Plasmodium falciparum [2]. Further, the inhibition worked out at 89% in the assay with Plasmodium falciparum [3], 26% with Plasmodium falciparum [4] and 69% in the assay on Plasmodium falciparum [5].
In the case of `Cn1cnc(S(=O)(=O)N(Cc2ccc(S(C)(=O)=O)cc2Cl)C2Cc3cc(C#N)ccc3N(Cc3cncn3C)C2)c1` (configuration not stated), the values for the EC50 with Plasmodium falciparum [1] and with Plasmodium falciparum [2] were 57 nM and under 20 nM, respectively. Also, the inhibition in the assay on Plasmodium falciparum [3] came to 99%; with Plasmodium falciparum [4], 69%; with Plasmodium falciparum [5], 98%.
On the same counts, the results for `COC(=O)NCCCN(C1Cc2cc(C#N)ccc2N(Cc2cncn2C)C1)S(=O)(=O)c1ccccn1` (configuration not stated) are 100 nM, 100 nM, 96%, 28% and 77%.
For `CCCS(=O)(=O)N(Cc1ccccc1F)C1Cc2cc(C#N)ccc2N(Cc2cncn2C)C1` (configuration not stated), the EC50 with Plasmodium falciparum [1] came to 1200 nM; with Plasmodium falciparum [2], 3050 nM. The inhibition in the assay with Plasmodium falciparum [3] was determined as 41%; in the assay on Plasmodium falciparum [4] it was 11%; with Plasmodium falciparum [5], 16%.
On to `COC(=O)NCCCN(C1Cc2cc(C#N)ccc2N(Cc2cncn2C)C1)S(=O)(=O)c1cn(C)cn1` (configuration not stated), for which the EC50 in the assay on Plasmodium falciparum [1] turned out to be 19 nM; in the assay with Plasmodium falciparum [2], 17 nM. Besides, the inhibition in the assay with Plasmodium falciparum [3] amounted to 100%; in the assay with Plasmodium falciparum [4], 61%; with Plasmodium falciparum [5], 96%.
On the same counts, the results for `Cn1cncc1CN1CC(N(CC2CCN(C(=O)NC(C)(C)C)CC2)S(=O)(=O)c2ccccn2)Cc2cc(C#N)ccc21` (configuration not stated) are 320 nM, 150 nM, 98%, 84% and 28%.
For `Cn1cnc(S(=O)(=O)N(CCN2CCCC2=O)C2Cc3cc(C#N)ccc3N(Cc3cncn3C)C2)c1` (configuration not stated), the results for the EC50 in the assay on Plasmodium falciparum [1] and with Plasmodium falciparum [2] were 87 nM and 60 nM, respectively. Further, the results for the inhibition in the assay on Plasmodium falciparum [3], with Plasmodium falciparum [4] and with Plasmodium falciparum [5] were 99%, 0% and 65%, respectively.
As to `CC(C)OC(=O)N1CCC(CN(C2Cc3cc(-c4ccccc4)ccc3N(Cc3cn(C)cn3)C2)S(=O)(=O)c2cn(C)cn2)CC1` (configuration not stated), the EC50 with Plasmodium falciparum [1] came out at 450 nM; in the assay with Plasmodium falciparum [2] it was 350 nM. The results for the inhibition with Plasmodium falciparum [3], with Plasmodium falciparum [4] and in the assay with Plasmodium falciparum [5] were 32%, 0% and 0%, respectively.
For `Cn1cncc1CN1CC(N(CCc2ccc(F)cc2)S(=O)(=O)c2ccccn2)Cc2cc(C#N)ccc21` (configuration not stated), the EC50 with Plasmodium falciparum [1] stood at 200 nM; with Plasmodium falciparum [2], 650 nM. The results for the inhibition in the assay on Plasmodium falciparum [3], in the assay with Plasmodium falciparum [4] and in the assay on Plasmodium falciparum [5] were 96%, 9% and 71%, respectively.
Take `Cn1cnc(S(=O)(=O)NC2Cc3cc(-c4ccccc4)ccc3N(Cc3cncn3C)C2)c1` (configuration not stated): the EC50 in the assay with Plasmodium falciparum [1] was 3500 nM; in the assay with Plasmodium falciparum [2] it was over 5000 nM. Further, the values for the inhibition in the assay on Plasmodium falciparum [3], in the assay on Plasmodium falciparum [4] and in the assay with Plasmodium falciparum [5] were 80%, 14% and 31%, respectively.
With `COCCCN(C1Cc2cc(C#N)ccc2N(Cc2cncn2C)C1)S(=O)(=O)c1ccccn1` (configuration not stated), the EC50 was determined as 230 nM in the assay with Plasmodium falciparum [1] and 1000 nM with Plasmodium falciparum [2]. Also, the inhibition amounted to 93% in the assay with Plasmodium falciparum [3], 18% with Plasmodium falciparum [4] and 64% in the assay with Plasmodium falciparum [5].
On the same counts, the results for `Cn1cncc1CN1CC(N(Cc2ccc(S(C)(=O)=O)cc2)S(=O)(=O)c2ccccn2)Cc2cc(C#N)ccc21` (configuration not stated) are 210 nM, 405 nM, 96%, 49% and 84%.
`COC(=O)N1CCC(CN(C2Cc3cc(C#N)ccc3N(Cc3cncn3C)C2)S(=O)(=O)c2ccc(OC)cc2)CC1` (configuration not stated): the EC50 was determined as 170 nM with Plasmodium falciparum [1] and 190 nM in the assay on Plasmodium falciparum [2]. Moreover, the inhibition in the assay on Plasmodium falciparum [3] came to 98%; with Plasmodium falciparum [4], 14%; in the assay with Plasmodium falciparum [5], 79%.
As for `CC(C)COC(=O)N1CCC(CN(C2Cc3cc(C#N)ccc3N(Cc3cncn3C)C2)S(=O)(=O)c2cn(C)cn2)CC1` (configuration not stated), the EC50 was found to be 10 nM with Plasmodium falciparum [1] and 5.5 nM with Plasmodium falciparum [2]. Also, the inhibition in the assay with Plasmodium falciparum [3] stood at 98%; with Plasmodium falciparum [4] it was 24%; in the assay on Plasmodium falciparum [5], 90%.
`Cc1ccccc1CN(C1Cc2cc(-c3ccccc3)ccc2N(Cc2cn(C)cn2)C1)S(=O)(=O)c1cn(C)cn1` (configuration not stated): the EC50 is 2900 nM in the assay on Plasmodium falciparum [1] and 1800 nM in the assay with Plasmodium falciparum [2]. In addition, the inhibition is 46% with Plasmodium falciparum [3], 0% in the assay with Plasmodium falciparum [4] and 0% in the assay on Plasmodium falciparum [5].
For the compound `COC(=O)CN(C1Cc2cc(-c3ccccc3)ccc2N(Cc2cn(C)cn2)C1)S(=O)(=O)c1cn(C)cn1` (configuration not stated), the EC50 in the assay with Plasmodium falciparum [1] worked out at 375 nM; in the assay on Plasmodium falciparum [2], 350 nM. Moreover, the inhibition with Plasmodium falciparum [3] turned out to be 99%; with Plasmodium falciparum [4], 37%; with Plasmodium falciparum [5], 87%.
As for `Cn1cnc(CN2CC(N(CC(=O)NC(C)(C)C)S(=O)(=O)c3cccs3)Cc3cc(-c4ccccc4)ccc32)c1` (configuration not stated), the EC50 in the assay with Plasmodium falciparum [1] was 3500 nM; in the assay with Plasmodium falciparum [2], over 5000 nM. Also, the inhibition in the assay on Plasmodium falciparum [3] worked out at 10%; in the assay with Plasmodium falciparum [4], 4%; in the assay on Plasmodium falciparum [5], 1%.
Consider `COC(=O)N(C)CCCCN(C1Cc2cc(C#N)ccc2N(Cc2cncn2C)C1)S(=O)(=O)c1ccccn1` (configuration not stated), for which the EC50 worked out at 230 nM in the assay with Plasmodium falciparum [1] and 400 nM with Plasmodium falciparum [2]. In addition, the inhibition in the assay on Plasmodium falciparum [3] was 90%; with Plasmodium falciparum [4], 15%; in the assay with Plasmodium falciparum [5], 59%.
`Cn1cnc(S(=O)(=O)N(CC(=O)NC(C)(C)C)C2Cc3cc(C(=O)NC(C)(C)C)ccc3N(Cc3cncn3C)C2)c1` (configuration not stated): the EC50 in the assay with Plasmodium falciparum [1] and with Plasmodium falciparum [2] was over 5000 nM in each case. Further, the inhibition in the assay with Plasmodium falciparum [3] came out at 25%; in the assay on Plasmodium falciparum [4] it was 4%; with Plasmodium falciparum [5], 0%.
With `Cn1cnc(S(=O)(=O)N(CC(=O)OC(C)(C)C)C2Cc3cc(C#N)ccc3N(Cc3cncn3Cc3ccccc3)C2)c1` (configuration not stated), the EC50 is 150 nM in the assay with Plasmodium falciparum [1] and 140 nM in the assay with Plasmodium falciparum [2]. In addition, the figures for the inhibition with Plasmodium falciparum [4] and with Plasmodium falciparum [5] were 22% and 45%, respectively.
For the compound `Cn1cncc1CN1CC(N(Cc2cccc(-n3cccn3)c2)S(=O)(=O)c2ccccn2)Cc2cc(C#N)ccc21` (configuration not stated), the EC50 with Plasmodium falciparum [1] and with Plasmodium falciparum [2] was 850 nM in each case. In addition, the inhibition in the assay on Plasmodium falciparum [3] worked out at 90%; with Plasmodium falciparum [5], 52%.
Take `Cn1cncc1CN1CC(N(Cc2cccc(-n3cccc3)c2)S(=O)(=O)c2ccccn2)Cc2cc(C#N)ccc21` (configuration not stated): the EC50 in the assay with Plasmodium falciparum [1] was determined as 143 nM; with Plasmodium falciparum [2], 617 nM. In addition, the inhibition worked out at 97% with Plasmodium falciparum [3] and 69% in the assay with Plasmodium falciparum [5].
